Results on eight compounds are retold here after ChEMBL document CHEMBL1141667, “Synthesis and antimicrobial activities of 7-O-modified genistein derivatives” (2008).

≈ marks a conversion by molar mass, not a printed value.

Type in all cases: functional
The subject of assay [1] is Bacillus subtilis. Kind of assay: Antibacterial activity against Bacillus subtilis after 24 hrs by MTT assay. The method in brief: (§1)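 Broth microdilution MIC in MH medium. Compounds from a 50 mg/mL DMSO stock were serially diluted in medium. Inoculum was about 10⁵ cfu/mL, each concentration in triplicate, incubated at 37 °C for 24 h. MIC was read visually, then confirmed by adding PBS with 2 mg/mL MTT and incubating 4–5 h at room temperature. A compound-free medium control checked for any MTT effect on growth.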
Background: Formazan colour is commonly taken as a measure of viable cells.

The test system of assay [2] is Staphylococcus aureus. The assay can be described thus: Antibacterial activity against Staphylococcus aureus after 24 hrs by MTT assay. The method in brief: as §1
In assay [3] the test system is Pseudomonas fluorescens. The assay can be described thus: Antibacterial activity against Pseudomonas fluorescens after 24 hrs by MTT assay. Put shortly:
as §1

Assay [4] concerns Escherichia coli. Kind of assay: Antibacterial activity against Escherichia coli after 24 hrs by MTT assay. The method in brief:
as §1

Assay [5] has as its system Trichophyton rubrum. The assay can be described thus: Antifungal activity against Trichophyton rubrum after 48 hrs by MTT assay. Put shortly:
(§2)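 Antifungal MIC by microdilution in RPMI-1640 medium. Compounds came from a 50 mg/mL DMSO stock and were serially diluted. Inoculum was about 10⁵ cfu/mL, with triplicate wells per concentration, incubated at 37 °C for 48 h. MIC was judged visually, followed by PBS containing 2 mg/mL MTT for 4–5 h at room temperature for the colorimetric read. A compound-free control tested MTT interference.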

Assay [6] deals with Candida albicans. The assay can be described thus: Antifungal activity against Candida albicans after 48 hrs by MTT assay. The method in brief:
as §2

For assay [7], the system named is Aspergillus niger. The assay can be described thus: Antifungal activity against Aspergillus niger after 48 hrs by MTT assay. The method in brief:
as §2

A word on the MIC: it is the least concentration at which growth counts as inhibited. Turning to `O=c1c(-c2ccc(O)cc2)coc2cc(OCCCn3ccnc3)cc(O)c12`, the MIC in assay [1], in assay [2], in assay [3], in assay [4], in assay [5] and in assay [6] was > 50 µg/mL in each case. Further, the MIC in assay [7] was > 50 µg/mL.
`O=c1c(-c2ccc(O)cc2)coc2cc(OCCCCn3cnc4ccccc43)cc(O)c12`: the MIC in assay [1] was > 50 µg/mL; in assay [2], 21.3 µg/mL (≈ 48.1 µM); in assay [3] it was > 50 µg/mL; in assay [4], > 50 µg/mL; in assay [5], > 50 µg/mL; in assay [6], > 50 µg/mL. In addition, the MIC in assay [7] is > 50 µg/mL.
With `O=c1c(-c2ccc(O)cc2)coc2cc(OCCCCNCc3ccco3)cc(O)c12`, the minimum inhibitory concentration (MIC) in assay [1] is > 50 µg/mL; in assay [2], 35.3 µg/mL (≈ 83.8 µM); in assay [3], 12 µg/mL (≈ 28.5 µM); in assay [4], > 50 µg/mL; in assay [5], > 50 µg/mL; in assay [6], > 50 µg/mL. The MIC in assay [7] was > 50 µg/mL.
With `O=c1c(-c2ccc(O)cc2)coc2cc(OCCCCn3ccnc3)cc(O)c12`, the MIC in assay [1], in assay [2], in assay [3], in assay [4], in assay [5] and in assay [6] was > 50 µg/mL throughout. For the same compound, the MIC in assay [7] is > 50 µg/mL.
Turning to `CCCCN(CCCC)CCCOc1cc(O)c2c(=O)c(-c3ccc(O)cc3)coc2c1`, the MIC was > 50 µg/mL in assay [1]; 17.1 µg/mL (≈ 38.9 µM) in assay [2]; 18.5 µg/mL (≈ 42.1 µM) in assay [3]; > 50 µg/mL in assay [4]; > 50 µg/mL in assay [5]; > 50 µg/mL in assay [6]. Besides, the MIC in assay [7] was > 50 µg/mL.
As for `O=c1c(-c2ccc(O)cc2)coc2cc(OCCCn3cnc4ccccc43)cc(O)c12`, the MIC in assay [1], in assay [2], in assay [3], in assay [4], in assay [5] and in assay [6] was > 50 µg/mL in each case. Further, in assay [7], the MIC was > 50 µg/mL.
Take `O=c1c(-c2ccc(O)cc2)coc2cc(OCCCCN3CCCCC3)cc(O)c12`: the MIC in assay [1], in assay [2], in assay [3], in assay [4], in assay [5] and in assay [6] was > 50 µg/mL each time. The MIC in assay [7] was > 50 µg/mL.
Take `O=c1c(-c2ccc(O)cc2)coc2cc(O)cc(O)c12` [GENISTEIN]: the MIC in assay [1], in assay [2], in assay [3], in assay [4], in assay [5] and in assay [6] was > 50 µg/mL in each case. For the same compound, the MIC in assay [7] was > 50 µg/mL.
